# Screens (PubChem BioAssay)
# This is a sample that favours compounds with a hit; in the whole collection about 2.1% have one here.
# MRP reversal = reversal of MRP1-mediated doxorubicin resistance, primary screen, H69AR cells, doxorubicin co-treatment; differential viability (reversal), % at 10 µM; H69AR cells + 2 uM doxorubicin, CellTiter-Glo, 72 h; actives 0.04% (n = 85,000);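 active = viability drop by adding the cancer drug above about 55%, with treated viability meeting a 40% cutoff, limit read from the data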;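 note: viability without doxorubicin minus viability with 2 µM doxorubicin for each compound; larger differential means the compound sensitizes cells more to doxorubicin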
# Yeast growth inh = growth inhibitors of yeast BB579 in restrictive medium, primary screen, yeast lifespan-shortening project, S. cerevisiae. actives 0.51% (n = 140,000). OD615, 48 h. AID 804, 2007. inhibition, % at 10 µM;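 active = inhibition above a set limit, 3 SD over the mean compound inhibition, cut at about 44% in these data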
#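 System: DeaD yeast strain BB579; buffer or medium: CSMM-D dextrose restrictive medium; technique: OD at 615 nm; schedule: 4 h cell preincubation, 48 h compound exposure, 30 °C humidified; doses: single 10 µM dose; controls: amphotericin B 10 µg/mL, positive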
# Yeast lifespan up = compounds extending yeast replicative lifespan, primary screen, S. cerevisiae, OD615; S. cerevisiae growth with nicotinamide; deaD strain in restrictive glucose medium; inhibition of the nicotinamide effect, % at 10 µM; actives 0.68% (n = 130,000);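 active = inhibition above a set limit, placed 3 SD over the median of all compounds, cut at about 26% in these data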;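 note: 0% = nicotinamide-treated wells and 100% = cells grown without nicotinamide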
#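 Measured by: optical density (absorbance) at 615 nm; System: modified budding yeast, DeaD strain; Medium: restrictive CSMM-D dextrose medium; Timing: 4 h preincubation then 48 h treatment at 30 °C.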
# Phagocytosis inh = inhibitors of macrophage phagocytosis, primary screen, imaging, J774A.1 cells, IgG beads; J774A.1 macrophage IgG-bead phagocytosis; inhibition, % at 5 µM; actives 0.07% (n = 110,000); AID 1029, 2008;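 active = inhibition above the mean of the plate negative controls plus 5 SD, cut at about 13% in these data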;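 note: phagocytic index as fraction of beads internalized from green versus red external bead signal; plate controls were DMSO negative control for no effect and cytochalasin-D positive control for full effect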
# MRP1 act = H69AR viability gain despite doxorubicin, primary screen, MRP-1 activator project, H69AR cells, CellTiter-Glo. viability rescue. AID 799, 2007. viability increase, % at 10 µM. actives 0.61% (n = 140,000);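 active = viability gain under doxorubicin at or above a set limit, the compound median plus 3 SD, cut at about 4.7% in these data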;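 note: MRP-1 overexpressing cells given doxorubicin 25 µM after compound pretreatment; 18-22 h compound pretreatment then 72 h with doxorubicin before readout; 0% = doxorubicin-only wells and 100% = vehicle-treated cells without doxorubicin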
# sdo1 growth = growth rescue of sdo1-depleted yeast, primary screen, S. cerevisiae, bone marrow failure model. S. cerevisiae sdo1-depleted JHY4D growth rescue, OD600 30 h; active compounds read high; pdr5 snq2 efflux-pump mutant strain. z-score at 10 µM. actives 0.21% (n = 140,000);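 active = z-score above 3 at both the 24 hr and the 30 hr optical density reads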;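 note: z-score against mean and SD of all compound wells on the same plate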
# * marks the source's active call; other numbers are inactive results; x = no result given.
SMILES,MRP reversal,Yeast growth inh,Yeast lifespan up,Phagocytosis inh,MRP1 act,sdo1 growth
CCc1ccc(/C=C2/C(=O)N(c3ccccc3)C(=S)N2CC(=O)OC)s1,x,-15.4,0.0,-2.1,-4.0,-0.41
CCOC(=O)CN1C(=O)C(C)(C)Oc2ccc(C(=O)Nc3ccccc3OC)cc21,-6.2,-14.2,-5.8,-0.4,5.3*,-0.42
Cc1ccc(Nc2nc(NCCCN3CCOCC3)nc(N)c2[N+](=O)[O-])cc1,x,-25.2,-3.4,-9.2,-1.2,0.48
COCCNC(=S)NNC(=O)c1ccco1,-10.9,-45.6,-8.8,-0.6,-0.2,0.19
CCc1cccc(C)c1NC(=S)NCc1ccc2c(c1)cc(C)n2C,x,35.1,-0.6,x,-4.7,-0.54
CS(=O)(=O)c1nc(-c2cccs2)cc(C(F)(F)F)n1,0.4,-26.4,52.5*,6.8,-4.9,-1.35
CCOCCCNC(=O)c1cc(Sc2ccc(F)cc2)nc2ccccc12,x,-26.3,3.1,-9.2,-2.6,-1.12
O=C(Cn1nc(Cc2cccnc2)c2ccccc2c1=O)NCc1ccc2c(c1)OCO2,12.8,-39.5,-4.5,0.0,-3.0,0.95
C=C(C)COc1ccc(-c2[nH]ncc2Oc2ccccc2OC)c(O)c1,-18.5,79.5*,-7.0,-0.9,-5.4,-2.2
O=C1CC(N2CCN(c3cccc(C(F)(F)F)c3)CC2)C(=O)N1c1ccccc1F (configuration not stated),-7.2,-6.4,-8.5,-0.1,0.7,-0.3
O=C(Cc1ccccc1)Nc1ccccc1Oc1ccccc1,x,-22.2,-2.9,-2.8,8.1*,-1.34
CSc1nnc(-c2sccc2OCc2ccccc2)n1C,x,-45.8,-6.8,1.2,-3.4,0.2
O=c1cc(-c2ccccc2Cl)oc2ccc([N+](=O)[O-])c(O)c12,x,-42.0,63.7*,x,0.1,-1.51
CS(=O)(=O)Nc1ccc(OCc2ccccc2)cc1,-6.6,9.7,-15.9,0.0,2.4,-0.28
O=C(CCNC(=O)Cn1ccc2ccccc2c1=O)NCCc1ccccc1Cl,x,-4.7,-5.6,6.8,5.1*,-0.49
CC(C)C(=O)Nc1cccc(NC(=S)NC(=O)c2ccc(Cl)cc2)c1,x,-5.9,-11.6,1.3,-2.6,-1.04
COc1ncnc2c1oc1nc(CC(C)C)c3c(c12)CCCC3,-2.5,-23.5,-7.5,-0.5,7.2*,-1.56
Cc1cccc(-n2ncc3c(N4CC(C)CC(C)C4)ncnc32)c1 (configuration not stated),-6.3,-45.0,-5.4,-0.4,5.3*,-2.04
Oc1cc(NCc2cccnc2)ccc1-c1nc2ccccc2o1,8.8,-18.9,-18.9,-1.5,5.0*,-1.5
ClC(Cl)(c1nnnn1-c1ccccc1)c1nnnn1-c1ccccc1,x,-41.3,50.4*,-0.5,-5.5,-0.51
CCOC(=O)/C(=C\c1ccccc1)C(=O)c1cc(C(C)=O)c(Nc2ccccc2)s1,0.5,-22.5,-3.1,-0.6,-5.9,-1
CC(C)Oc1ccc(CSC(=N)N)cc1,x,-4.9,-12.8,x,7.9*,-0.73
COc1ccc(C(=O)NC(=S)NNC(=O)c2cnccn2)cc1OC,x,90.5*,-5.2,-13.5,-2.4,0.25
O=C(NCc1nnc2c3ccccc3c(-c3ccccc3)nn12)c1ccccc1Cl,x,-14.6,-4.2,-7.5,0.0,-0.34
COCCN1CSC(=S)N(Cc2ccco2)C1,0.8,59.5*,-8.5,2.3,-6.3,-2.15
SMILES,MRP reversal,Yeast growth inh,Yeast lifespan up,Phagocytosis inh,MRP1 act,sdo1 growth
O=S(=O)(Nc1ccc2nc(-c3ccc(Br)o3)[nH]c2c1)c1ccccc1,19.6,-11.6,-7.5,x,-0.5,0.43
CC1(CCc2ccccc2)NC(=S)N(c2ccccc2)N1 (configuration not stated),x,95.9*,-8.0,9.2,1.4,-1.88
Cc1ccc2nc(CSc3nc(C)ccc3C#N)[nH]c2c1,x,-61.2,-20.9,-0.1,-4.4,-2.11
C=C(C)COc1ccc(-c2[nH]ncc2-c2ccc(Br)cc2)c(O)c1,x,68.6*,-7.2,-1.8,-5.5,-2.38
Cc1ccc(C(=O)N/C(=C/C=C\c2ccccc2)C(=O)NCc2ccco2)cc1,x,1.9,-4.5,-9.9,-0.4,-0.28
CC(CCc1ccccc1)NC(=O)CN1CCN(Cc2ccc(Cl)cc2)C1=O (configuration not stated),-8.6,-43.4,-5.9,-0.1,7.3*,-1.04
CCn1ncc(/C=N/NC(=O)c2ccc3c(c2)OCO3)c1C,x,-10.6,119.6*,6.3,-4.0,0.39
CCCCOC(=O)CSc1nc2c(c(=O)[nH]c(=O)n2C)n1C/C=C(\C)Cl,-6.5,-13.0,87.3*,3.3,0.2,0.7
Clc1ccc(OCCSc2ncccn2)c2ccccc12,2.1,-13.0,-27.4,0.2,5.0*,-1.14
COc1ccccc1N1CCN(C(=O)CCNS(=O)(=O)c2ccc(Br)s2)CC1,15.9,-37.4,-2.8,x,0.5,-0.44
CC(NCc1ccc(N(C)C)cc1)C1CC2CCC1C2 (configuration not stated),14.2,-7.1,47.2*,-0.1,1.5,0.53
COc1ccc(-c2ocnc2C(=O)Nc2ccccc2N2CCCCC2)cc1,-13.1,-29.1,-0.5,-0.3,7.2*,-0.98
O=C(NNC(=O)c1cccnc1)Nc1cccc2ccccc12,x,17.3,-2.2,x,5.7*,-0.02
Cc1ccc(NC(=O)COC(=O)C2CCC(=O)N2)c(S(=O)(=O)N2CCOCC2)c1 (configuration not stated),-13.1,-51.6,11.3,-0.1,-2.7,0.34
Oc1cccc(/C=N/NC(=S)Nc2cccnc2)c1O,x,53.0*,-0.8,-6.3,2.7,-0.53
O=C(O)CCc1ccc(-c2cccs2)n1NC(=O)c1ccc(Cl)cc1,-4.7,16.1,-12.8,79.0*,-2.4,0.59
Cc1cc(C)nc(NS(=O)(=O)c2ccc(NC(=O)C3CC(=O)N(c4ccccc4)C3)cc2)n1 (configuration not stated),2.1,0.0,-5.5,0.1,0.1,1.11
CCCCC(=O)NC(=S)Nc1cccc(Cl)c1N1CCCCC1,x,-46.8,29.4*,-5.6,-3.7,-0.17
CCCn1c(=O)c(C(=O)Nc2ccccc2C(=O)OCC)c(O)c2ccccc21,-6.2,-24.7,13.0,-2.0,-0.1,0.09
CCCCOc1ccc(C(=O)NNC(=S)NC(=O)CC)cc1,x,48.4*,-1.9,-5.2,-3.6,-1.59
O=C(Nc1ncc(Cc2ccccc2Cl)s1)c1ccc(-c2cccc([N+](=O)[O-])c2)o1,x,-27.4,4.5,-1.9,5.2*,0.05
